Laboratory results as given in PubChem BioAssay.
Records with an inconclusive call do not appear.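 Rule for the calls, unless noted: active = inhibition over a set limit, the all-compound mean plus 3 SD, in both replicate runs; inconclusive = over that limit in just one replicate run; inactive = at or under that limit in both runs.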

How the values were obtained:
[1] = S. cerevisiae growth inhibition in permissive medium (OD615), pilot counter-assay for S. cerevisiae lifespan shortening project, permissive growth control (AID 705;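 active = growth inhibition above 25% in both replicates, a cutoff set 3 SD above the mean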); settings: OD615, 24 h, at 10 µM, stronger effect = higher value
Method in brief: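 System: S. cerevisiae with engineered DeaD lifespan system. Medium: SC raffinose/galactose permissive medium. Doses: single compound dose of 10 µM, 0.25% DMSO final. Schedule: 24 h exposure, 30 °C. Measured by: OD615 turbidity read. Read-out: growth inhibition.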

[2] = S. cerevisiae growth inhibition in restrictive medium, OD615, pilot screen, restrictive growth control, yeast lifespan reduction project (AID 706;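 active = growth inhibition above a set limit, 3 SD over mean compound inhibition, in both replicates, cut at about 43% in these data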;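 note: modified DeaD lifespan yeast strain shifted to restrictive glucose medium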); settings: OD615, 48 h, at 10 µM, stronger effect = higher value
Method in brief: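 Assay system – genetically modified Saccharomyces cerevisiae, DeaD replicative lifespan assay strain · Medium – CSMM-D glucose medium · Doses – 10 µM compound, 0.25% DMSO · Times – 4 h pre-incubation, 48 h exposure at 30 °C · Signal – optical density at 615 nm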

[3] = doxorubicin toxicity protection in MRP-1 cells – H69AR cells, CellTiter-Glo, duplicate, MRP-1 activator project, pilot screen (AID 807;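 active = viability increase at or above a cutoff of the median across tested compounds plus 3 SD, cut at about 8.5% in these data, passing the limit was not always enough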;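 note: compound pretreatment 18-22 h then 72 h combined with doxorubicin; 0% = doxorubicin alone and 100% = vehicle without doxorubicin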); settings: H69AR viability with doxorubicin, CellTiter-Glo luminescence; at 10 µM; stronger effect = higher value
[4] = viability of HCT116 without oncogenic beta-catenin – human colon tumor cells, pilot screen (AID 823;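 active = cell viability at or below a set limit in both duplicate runs, the limit being the all-compound median minus 4 SD, cut at about 23% in these data, passing the limit was not always enough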;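 note: 0% = wells killed by 20 µM Hyamine and 100% = untreated DMSO cell wells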); settings: HCT116 beta-catenin knockout viability, CellTiter-Glo, 60 h; at 10 µM; stronger effect = lower value
[5] = viability of PTEN-null HCT116 cells – cell-based, HCT116 clonal line, CellTiter-Glo, pilot screen (AID 824;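 active = viability at or below 27.92% in each of two runs, the all-compound median minus 4 SD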;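 note: 0% = 20 µM Hyamine control and 100% = vehicle cell control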); settings: HCT116 PTEN-deleted viability, 60 h, at 10 µM, stronger effect = lower value
[6] = RAM pathway blockade in budding yeast – dse1pr::URA3 reporter, 5-FOA selection, pilot screen (AID 869);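 note: 0% = DMSO wells with no growth and 100% = 10 µM 1-NA-PP1 with full growth; RAM network block rescues cells from 5-FOA so hits raise OD615 growth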; settings: S. cerevisiae dse1pr::URA3 5-FOA growth, OD615, 2 d; at 10 µM; stronger effect = higher value; strain carries analog-sensitive mutant Cbk1 kinase
[7] = RAM signaling pathway blockade in yeast – S. cerevisiae, Pdr1DBD-CYC8 efflux-inhibited sensitized strain, primary screen (AID 1298;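 active = RAM network inhibition above 8.4% in each of two replicates, 3 SD over the compound average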;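 note: 0% = DMSO untreated cells without growth and 100% = 10 µM 1-NA-PP1 full growth; higher means more yeast growth rescued from 5-FOA killing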); settings: S. cerevisiae cbk1-as DSE1-URA3 strain, 5-FOA growth OD615, 2 d; at 50 µM; stronger effect = higher value

Cc1ccc(CCN2C(=O)CCC2(C)C(=O)NC2CCCC2)cc1 (stereo not drawn)
inactive: growth inhibition [1] -7.04% | growth inhibition [2] -1.27% | viability increase [3] -4.22% | viability [4] 97.5% | viability [5] 100% | inhibition [6] 1.19% | RAM network inhibition [7] 5.93%

COc1ccccc1N1CCN(CCCC(=O)c2ccc(F)cc2)CC1
inactive: growth inhibition [1] -11.5% | growth inhibition [2] 1.04% | viability increase [3] -0.78% | viability [4] 80.6% | viability [5] 88.9% | inhibition [6] 2.29% | RAM network inhibition [7] -0.89%

COc1ccc(C(=O)c2coc3ccc(O)c(CN(C)C)c23)cc1
inactive: growth inhibition [1] -15% | growth inhibition [2] -11.6% | viability increase [3] -2.46% | viability [4] 84.4% | viability [5] 76.1% | inhibition [6] 0.74% | RAM network inhibition [7] -1.93%

COc1ccc(-c2nnc(NC(=O)C(C)C)o2)cc1
inactive: growth inhibition [1] 2.56% | growth inhibition [2] 6.86% | viability increase [3] -1.77% | viability [4] 103% | viability [5] 102% | inhibition [6] 1.23% | RAM network inhibition [7] 4.26%

Cn1c(NC(=O)c2ccc3c(c2)OCO3)cc(=O)n(C)c1=O
inactive: growth inhibition [1] -5.14% | growth inhibition [2] -2.67% | viability increase [3] 0.04% | viability [4] 98.5% | viability [5] 92.3% | inhibition [6] 1.05% | RAM network inhibition [7] -2.06%

Cc1noc(C)c1S(=O)(=O)N(CC(=O)NCc1ccc2c(c1)OCO2)c1ccc(C(C)C)cc1
inactive: growth inhibition [1] -13.7% | growth inhibition [2] -8.46% | viability increase [3] -2.92% | viability [4] 82.7% | viability [5] 76.2% | inhibition [6] -0.54% | RAM network inhibition [7] 6.57%

CC(C)CNC1=CC(=O)CC(c2ccco2)C1 (stereo not drawn)
inactive: growth inhibition [1] -13% | growth inhibition [2] -15.9% | viability increase [3] -1.92% | viability [4] 91.5% | viability [5] 93.8% | inhibition [6] 1.17% | RAM network inhibition [7] -0.73%

O=C(Cn1nc(-c2ccccc2)ccc1=O)Nc1ccc(N2CCN(C(=O)c3ccccc3)CC2)cc1
inactive: growth inhibition [1] -10.1% | growth inhibition [2] -24.7% | viability increase [3] -1.77% | viability [4] 94.5% | viability [5] 87.3% | inhibition [6] 2.17% | RAM network inhibition [7] 8.82%

COc1cc(NC(=O)COc2ccc(F)cc2)nc(OC)n1
inactive: growth inhibition [1] -2.6% | growth inhibition [2] 11.7% | viability increase [3] -3.92% | viability [4] 101% | viability [5] 101% | inhibition [6] 1.72% | RAM network inhibition [7] 1.08%

COc1ccc(-c2nnc(SCC(=O)NC(C)c3ccccc3)o2)cc1OC (stereo not drawn)
inactive: growth inhibition [1] -1.92% | growth inhibition [2] -14.2% | viability increase [3] -1.24% | viability [4] 106% | viability [5] 96% | inhibition [6] 1.04% | RAM network inhibition [7] 1.77%

CCC(C)NS(=O)(=O)c1ccc(NC(=O)c2c(-c3ccccc3)noc2C)cc1 (stereo not drawn)
inactive: growth inhibition [1] -6.46% | growth inhibition [2] -11% | viability increase [3] -0.12% | viability [4] 86.3% | viability [5] 71.1% | inhibition [6] 0.48% | RAM network inhibition [7] 5.94%

COc1ccc(N2Cc3cccc(C(=O)N4CCN(C(=O)c5ccco5)CC4)c3C2=O)cc1
inactive: growth inhibition [1] 3.88% | growth inhibition [2] 11.3% | viability increase [3] -1.86% | viability [4] 99.3% | viability [5] 91% | inhibition [6] 2.62% | RAM network inhibition [7] 3.36%

COc1ccc(S(=O)(=O)Cc2ccc(C(=O)N3CCC(C(N)=O)CC3)o2)cc1
inactive: growth inhibition [1] -3.35% | growth inhibition [2] 0.07% | viability increase [3] -0.31% | viability [4] 76% | viability [5] 93.5% | inhibition [6] 2.22% | RAM network inhibition [7] 4.37%

CCOC(=O)c1ccc(Nc2ccc(-c3ccc(OC)c(OC)c3)nn2)cc1
inactive: growth inhibition [1] -6.25% | growth inhibition [2] -20% | viability increase [3] -5.24% | viability [4] 80.8% | viability [5] 77.2% | inhibition [6] 2.08% | RAM network inhibition [7] 3.37%

Cc1csc(=NC(=O)c2ccccc2)n1Cc1ccco1
inactive: growth inhibition [1] -16.8% | growth inhibition [2] -36% | viability increase [3] -2.24% | viability [4] 87.9% | viability [5] 89.9% | inhibition [6] 1.38% | RAM network inhibition [7] 3.14%

CCN1CCN(CCNC(=O)C2CCN(Cc3nc(-c4ccc(Cl)cc4)oc3C)CC2)CC1
inactive: growth inhibition [1] -6.21% | growth inhibition [2] -7.59% | viability increase [3] -3.29% | viability [4] 62.3% | viability [5] 70.1% | inhibition [6] 1.29% | RAM network inhibition [7] 3.67%

CCC(Sc1nncn1C)C(=O)Nc1nnc(-c2ccccc2Cl)s1 (stereo not drawn)
inactive: growth inhibition [1] -3.46% | growth inhibition [2] 31.5% | viability increase [3] -0.85% | viability [4] 103% | viability [5] 92.5% | inhibition [6] 1.72% | RAM network inhibition [7] 2.58%

CCOc1ccccc1NC(=O)C1CCC(CNc2c(N3CCOCC3)c(=O)c2=O)CC1 (stereo not drawn)
inactive: growth inhibition [1] 0.95% | growth inhibition [2] -1.83% | viability increase [3] -0.66% | viability [4] 108% | viability [5] 92.7% | inhibition [6] 1.43% | RAM network inhibition [7] 1.18%

CC(=O)C1=C(C)N=c2s/c(=C/c3ccc4c(c3)OCO4)c(=O)n2C1c1ccc(N(C)C)cc1 (stereo not drawn)
inactive: growth inhibition [1] -9.92% | growth inhibition [2] -9.9% | viability increase [3] -1.24% | viability [4] 93.2% | viability [5] 89.5% | inhibition [6] 1.13% | RAM network inhibition [7] 4.19%

COc1ccc2c(=O)c(N3C(=O)c4ccccc4C3=O)c(C)oc2c1
inactive: growth inhibition [1] -11.8% | growth inhibition [2] -0.32% | viability increase [3] -1.12% | viability [4] 94.2% | viability [5] 92.6% | inhibition [6] -0.25% | RAM network inhibition [7] 1.33%

O=C(c1ccc(COc2ccccc2Cl)o1)N1CCN(c2ccccc2)CC1
inactive: growth inhibition [1] -15.6% | growth inhibition [2] -13.4% | viability increase [3] -4.18% | viability [4] 61.7% | viability [5] 69.7% | inhibition [6] 2.33% | RAM network inhibition [7] 5.58%

COc1cccc(-n2nnc3c(=O)n(Cc4cccc(C)c4)cnc32)c1
inactive: growth inhibition [1] -8.22% | growth inhibition [2] -5.66% | viability increase [3] 0.31% | viability [4] 104% | viability [5] 89.7% | inhibition [6] 0.335% | RAM network inhibition [7] 5.49%

O=C(Nc1nnc(-c2ccccc2)o1)c1nc2ccccc2s1
inactive: growth inhibition [1] -9.03% | growth inhibition [2] 10.3% | viability increase [3] -3.96% | viability [4] 93.8% | viability [5] 88.8% | inhibition [6] 1.39% | RAM network inhibition [7] 0.11%

O=C(NCCC1=CCCCC1)C1CCCN(S(=O)(=O)c2cccnc2)C1 (stereo not drawn)
inactive: growth inhibition [1] -1.48% | growth inhibition [2] 3.42% | viability increase [3] 0.1% | viability [4] 95.8% | viability [5] 101% | inhibition [6] 1.75% | RAM network inhibition [7] 1.4%
